Measured values published in ChEMBL document CHEMBL1811814, “Synthesis and evaluation of indole, pyrazole, chromone and pyrimidine based conjugates for tumor growth inhibitory activities--development of highly efficacious cytotoxic agents” (Eur J Med Chem, 2010).

Experiments:
Assay type in all cases: functional
[1] = tested on: HT-29; assay: Growth inhibition of human HT-29 cells
[2] = tested on: SF-295; assay: Growth inhibition of human SF295 cells assessed tumor cell growth at 10^-5 M; set-up: scale not given: the % may be the effect or the level left
Procedure, shortened: (§1)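 NCI 60-human-tumor-cell-line panel screen. Each compound was tested at a single concentration of 10^-5 M, and percent growth of tumor cells was recorded for each cell line. Growth inhibition was expressed from these percent-growth values.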

[3] = tested on: SK-OV-3; assay: Growth inhibition of human SKOV3 cells assessed tumor cell growth at 10^-5 M; set-up: scale not given: the % may be the effect or the level left; procedure, shortened: as §1
[4] = tested on: OVCAR-5; assay: Growth inhibition of human OVCAR5 cells assessed tumor cell growth at 10^-5 M; set-up: scale not given: the % may be the effect or the level left; procedure, shortened: as §1
[5] = tested on: NCI/ADR-RES; assay: Growth inhibition of human NCI/ADR-RES cells assessed tumor cell growth at 10^-5 M; set-up: scale not given: the % may be the effect or the level left; procedure, shortened: as §1
[6] = tested on: HOP-92; assay: Growth inhibition of human HOP92 cells assessed tumor cell growth at 10^-5 M; set-up: scale not given: the % may be the effect or the level left; procedure, shortened: as §1
[7] = tested on: OVCAR-8; assay: Growth inhibition of human OVCAR8 cells assessed tumor cell growth at 10^-5 M; set-up: scale not given: the % may be the effect or the level left; procedure, shortened: as §1
[8] = tested on: SF-268; assay: Growth inhibition of human SF268 cells assessed tumor cell growth at 10^-5 M; set-up: scale not given: the % may be the effect or the level left; procedure, shortened: as §1
[9] = tested on: UACC-62; assay: Growth inhibition of human UACC62 cells
[10] = tested on: DU-145; assay: Growth inhibition of human DU145 cells
[11] = tested on: HCC 2998; assay: Growth inhibition of human HCC2998 cells
[12] = tested on: UO-31; assay: Growth inhibition of human UO31 cells
[13] = tested on: HCT-116; assay: Growth inhibition of human HCT116 cells
[14] = tested on: NCI-H226; assay: Growth inhibition of human NCI-H226 cells assessed tumor cell growth at 10^-5 M; set-up: scale not given: the % may be the effect or the level left; procedure, shortened: as §1
[15] = tested on: OVCAR-4; assay: Growth inhibition of human OVCAR4 cells assessed tumor cell growth at 10^-5 M; set-up: scale not given: the % may be the effect or the level left; procedure, shortened: as §1
[16] = tested on: K562; assay: Growth inhibition of human K562 cells assessed tumor cell growth at 10^-5 M; set-up: scale not given: the % may be the effect or the level left; procedure, shortened: as §1
[17] = tested on: NCI-H322M; assay: Growth inhibition of human NCI-H322M cells
[18] = tested on: HT-29; assay: Growth inhibition of human HT-29 cells assessed tumor cell growth at 10^-5 M; set-up: scale not given: the % may be the effect or the level left; procedure, shortened: as §1
[19] = tested on: SNB-19; assay: Growth inhibition of human SNB19 cells assessed tumor cell growth at 10^-5 M; set-up: scale not given: the % may be the effect or the level left
Procedure, shortened: (§2)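 Single-dose screen at 10^-5 M across the 60 human tumor cell line panel, run to NCI standards. The value is the percent growth of each cell line in the presence of compound. Compounds active at this dose moved on to five-concentration testing (10^-4 to 10^-8 M).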

[20] = tested on: 786-0; assay: Growth inhibition of human 786-0 cells
[21] = tested on: NCI/ADR-RES; assay: Growth inhibition of human NCI/ADR-RES cells
[22] = tested on: UACC-62; assay: Growth inhibition of human UACC62 cells assessed tumor cell growth at 10^-5 M; set-up: scale not given: the % may be the effect or the level left; procedure, shortened: as §2
[23] = tested on: KM12; assay: Growth inhibition of human KM12 cells assessed tumor cell growth at 10^-5 M; set-up: scale not given: the % may be the effect or the level left; procedure, shortened: as §1
[24] = tested on: CCRF-CEM; assay: Growth inhibition of human CCRF-CEM cells assessed tumor cell growth at 10^-5 M; set-up: scale not given: the % may be the effect or the level left; procedure, shortened: as §1
[25] = tested on: MDA-MB-468; assay: Growth inhibition of human MDA-MB-468 cells assessed tumor cell growth at 10^-5 M; set-up: scale not given: the % may be the effect or the level left; procedure, shortened: as §1
[26] = tested on: MDA-MB-468; assay: Growth inhibition of human MDA-MB-468 cells
[27] = tested on: TK-10; assay: Growth inhibition of human TK10 cells
[28] = tested on: NCI-H23; assay: Growth inhibition of human NCI-H23 cells assessed tumor cell growth at 10^-5 M; set-up: scale not given: the % may be the effect or the level left; procedure, shortened: as §1
[29] = tested on: CAKI-1; assay: Growth inhibition of human Caki1 cells assessed tumor cell growth at 10^-5 M; set-up: scale not given: the % may be the effect or the level left; procedure, shortened: as §1
[30] = tested on: MDA-MB-231; assay: Growth inhibition of human MDA-MB-231 cells assessed tumor cell growth at 10^-5 M; set-up: scale not given: the % may be the effect or the level left; procedure, shortened: as §1
[31] = tested on: SK-MEL-5; assay: Growth inhibition of human SK-MEL-5 cells
[32] = tested on: OVCAR-5; assay: Growth inhibition of human OVCAR5 cells
[33] = tested on: KM12; assay: Growth inhibition of human KM12 cells
[34] = tested on: TK-10; assay: Growth inhibition of human TK10 cells assessed tumor cell growth at 10^-5 M; set-up: scale not given: the % may be the effect or the level left; procedure, shortened: as §2
[35] = tested on: HL-60(TB); assay: Growth inhibition of human HL-60(TB) cells
[36] = tested on: HOP-92; assay: Growth inhibition of human HOP92 cells
[37] = tested on: SF-539; assay: Growth inhibition of human SF539 cells assessed tumor cell growth at 10^-5 M; set-up: scale not given: the % may be the effect or the level left; procedure, shortened: as §1
[38] = tested on: OVCAR-3; assay: Growth inhibition of human OVCAR3 cells
[39] = tested on: SK-OV-3; assay: Growth inhibition of human SKOV3 cells
[40] = tested on: PC-3; assay: Growth inhibition of human PC3 cells assessed tumor cell growth at 10^-5 M; set-up: scale not given: the % may be the effect or the level left; procedure, shortened: as §1
[41] = tested on: T47D; assay: Growth inhibition of human T47D cells assessed tumor cell growth at 10^-5 M; set-up: scale not given: the % may be the effect or the level left; procedure, shortened: as §2
[42] = tested on: COLO 205; assay: Growth inhibition of human COLO205 cells assessed tumor cell growth at 10^-5 M; set-up: scale not given: the % may be the effect or the level left; procedure, shortened: as §1
[43] = tested on: A549; assay: Growth inhibition of human A549 cells
[44] = tested on: CAKI-1; assay: Growth inhibition of human Caki1 cells
[45] = tested on: HCT-15; assay: Growth inhibition of human HCT15 cells
[46] = tested on: SF-295; assay: Growth inhibition of human SF295 cells
[47] = tested on: HL-60(TB); assay: Growth inhibition of human HL-60(TB) cells assessed tumor cell growth at 10^-5 M; set-up: scale not given: the % may be the effect or the level left
Procedure, shortened: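 HL-60(TB), part of the 60-line panel, tested at a single concentration of 10^-5 M. The read-out is percent tumor cell growth relative to untreated growth.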

[48] = tested on: SW-620; assay: Growth inhibition of human SW620 cells
[49] = tested on: MDA-MB-435; assay: Growth inhibition of human MDA-MB-435 cells
[50] = tested on: HOP-62; assay: Growth inhibition of human HOP62 cells
[51] = read-out: LC50 (the source's name)

O=C1Nc2ccccc2/C1=C/c1cn(C(=O)c2c(Cl)cccc2Cl)c2ccccc12
GI50 [1]: 3.8 µM | CC50 [1, 51]: 54.9 µM | Activity [2]: 44.5% | Activity [3]: 71.8% | Activity [4]: 84.9% | Activity [5]: 57.7% | Activity [6]: 49% | Activity [7]: 52.3% | Activity [8]: 56.5% | GI50 [9]: 4.9 µM | CC50 [9, 51]: 61.6 µM | GI50 [10]: 2.7 µM | CC50 [10, 51]: 46.7 µM | GI50 [11]: 6 µM | CC50 [11, 51]: 52.4 µM | GI50 [12]: 1.1 µM | CC50 [12, 51]: 48.9 µM | GI50 [13]: 1.6 µM | CC50 [13, 51]: 6.9 µM | Activity [14]: 48.1% | Activity [15]: 50.3% | Activity [16]: 45.6% | GI50 [17]: 2.9 µM | CC50 [17, 51]: > 100 µM | Activity [18]: 69.6% | Activity [19]: 68.6% | GI50 [20]: 3.3 µM | CC50 [20, 51]: 91.2 µM | GI50 [21]: 3.4 µM | CC50 [21, 51]: > 100 µM | Activity [22]: 36.7% | Activity [23]: 54.7% | Activity [24]: 70.5% | Activity [25]: 32.6% | GI50 [26]: 4.4 µM | CC50 [26, 51]: 69.1 µM | GI50 [27]: 10.4 µM | CC50 [27, 51]: > 100 µM | Activity [28]: 56.9% | Activity [29]: 18.7% | Activity [30]: 55% | GI50 [31]: 7.6 µM | CC50 [31, 51]: 45.7 µM | GI50 [32]: 8.9 µM | CC50 [32, 51]: > 100 µM | GI50 [33]: 1.8 µM | CC50 [33, 51]: 8.9 µM | Activity [34]: 90.7% | GI50 [35]: 2.4 µM | CC50 [35, 51]: > 100 µM | GI50 [36]: 1.5 µM | CC50 [36, 51]: > 100 µM | Activity [37]: 67.4% | GI50 [38]: 1.6 µM | CC50 [38, 51]: 8.1 µM | GI50 [39]: 8.3 µM | CC50 [39, 51]: > 100 µM | Activity [40]: 41.7% | Activity [41]: 47.7% | Activity [42]: 41.7% | GI50 [43]: 3.2 µM | CC50 [43, 51]: > 100 µM | GI50 [44]: 1.9 µM | CC50 [44, 51]: > 100 µM | GI50 [45]: 3.4 µM | CC50 [45, 51]: > 100 µM | GI50 [46]: 2.2 µM | CC50 [46, 51]: 66.1 µM | Activity [47]: 72.1% | GI50 [48]: 2.9 µM | CC50 [48, 51]: 52.4 µM | GI50 [49]: 2.2 µM | CC50 [49, 51]: 51.2 µM | GI50 [50]: 12.8 µM | CC50 [50, 51]: > 100 µM
